Screening data as filed in PubChem BioAssay.
PvdQ inh = blocks Pseudomonas aeruginosa PvdQ acylase activity. purified PvdQ acylase, fluorescence plate reader. inhibition, % at 10 µM. 340,000 compounds, 0.063% hits. AID 488965; in the data active = inhibition above about 30%, passing the limit was not always enough
CAL PDZ FP-1 = inhibitors of human CAL PDZ peptide binding; purified CAL PDZ, TMR-peptide fluorescence polarization, 1 h; inhibition, % at 24.9 µM; 300,000 compounds, 0.92% hits;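 active = mean inhibition of at least 30% with at least half of replicates also reaching 30%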
TbMetRS inhib = blocks T. brucei methionyl-tRNA synthetase activity | AID 624268 | 360,000 compounds, 0.4% hits | purified T. brucei MetRS, ATP depletion, Kinase-Glo luminescence | inhibition, % at 11.9 µM;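 active = inhibition above a per-plate cutoff of the control wells' mean inhibition plus 3 SD, cut at about 5.5% in these data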
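Material: parasite MetRS enzyme / Replication: singlicate, one well per compound / Signal: luminescence of leftover ATP / Schedule: 2 h aminoacylation at 25 °C after 15 min preincubation / Medium: HEPES-MgCl2-KCl buffer plus DTT, spermine, BSA, pyrophosphatase / Doses: 11.9 µM single point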
CAL PDZ FP-2 = human CAL PDZ-peptide interaction inhibition; purified CAL PDZ, TMR-peptide fluorescence polarization, 1 h; Q9HD26; 330,000 compounds, 0.02% hits; inhibition, % at 20 µM; AID 504414;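 active = highest replicate inhibition of at least 40%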
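Material – purified CerCALP PDZ construct · Detection – FP readout, S and P plane fluorescence · Measure – percent inhibition from loss of millipolarization · Controls – unlabelled peptide for full inhibition, DMSO wells as neutral · Probe or stimulus – TMR-labelled reporter peptide T*-PRC34 bound in PDZ groove · Times – 1 h at RT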
DYRK1A inh = Dyrk1A (rat) kinase inhibition; Q63470; ADP-Glo luminescence, NFATc1 peptide; inhibition, % at 12.5 µM; 310,000 compounds, 0.43% hits; AID 504441; in the data active = inhibition above about 50%
CDK5 inh = CDK5/p35 (human) kinase inhibition | inhibition, % at 10 µM | Q00535+Q15078 | 330,000 compounds, 0.01% hits | Recombinant CDK5/p35, ADP-Glo luminescence, 60 min;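 active = highest replicate inhibition of at least 50% and at least 75% of replicates reaching 50%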
Target sequence (Q00535 whole entry, looked up): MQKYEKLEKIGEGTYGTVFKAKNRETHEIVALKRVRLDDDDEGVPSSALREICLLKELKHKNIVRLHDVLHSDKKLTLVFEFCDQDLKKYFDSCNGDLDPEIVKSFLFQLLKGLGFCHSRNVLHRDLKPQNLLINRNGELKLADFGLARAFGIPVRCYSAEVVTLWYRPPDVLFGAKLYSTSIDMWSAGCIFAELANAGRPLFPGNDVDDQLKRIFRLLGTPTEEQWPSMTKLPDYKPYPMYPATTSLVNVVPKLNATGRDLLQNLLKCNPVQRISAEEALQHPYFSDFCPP
Target sequence (Q15078 whole entry, looked up): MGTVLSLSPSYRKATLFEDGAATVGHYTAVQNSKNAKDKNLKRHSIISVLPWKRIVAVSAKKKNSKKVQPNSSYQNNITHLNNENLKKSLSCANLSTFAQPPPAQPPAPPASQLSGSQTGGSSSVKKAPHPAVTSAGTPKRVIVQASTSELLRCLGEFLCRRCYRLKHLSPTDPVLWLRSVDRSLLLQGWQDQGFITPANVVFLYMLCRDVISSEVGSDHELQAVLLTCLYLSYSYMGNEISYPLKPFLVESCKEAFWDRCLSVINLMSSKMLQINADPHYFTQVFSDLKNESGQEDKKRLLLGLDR
Of the large screens only hits and unclear results are named; the others gave an inactive call. Compounds with a hit are over-represented: about 1.4% of the library has one in this group of screens.

COc1ccc(C2=COc3ccccc3C(=O)N2)cc1	none (no result: DYRK1A inh)
Cc1cccc(NC(=O)CSCC(=O)Nc2ccc(N3CCOCC3)cc2N2CCOCC2)c1	CAL PDZ FP-1 89
Cc1cc(C)c(/C=N/NC(=O)c2nnn(-c3nonc3N)c2CN2CCC(C)CC2)c(C)c1	CAL PDZ FP-1 38
O=C(COc1ccc(Cl)cc1Cl)Nc1ccc(CN2CCOCC2)cc1	CAL PDZ FP-1 83.9
CCOC(=O)Nc1ccc(C(=O)/C=C/c2ccccc2)cc1	CAL PDZ FP-1 79
NS(=O)(=O)c1ccc(CNC(=S)NCc2ccc(F)cc2)cc1	CAL PDZ FP-1 39
C=CCn1c(SCC(=O)NC2CCCCC2)nnc1-c1ccccn1	CAL PDZ FP-1 122
Cc1c(C(=O)N2CCCCC2)oc2ccc(Br)cc12	none
Brc1ccc2nc(C3CCCCC3)c(CC3CCCCC3)n2c1	none (no result: PvdQ inh, CAL PDZ FP-1, CAL PDZ FP-2, DYRK1A inh, CDK5 inh)
COc1ccccc1CNC(=O)CC1Sc2ccccc2NC1=O (stereo unspecified)	CAL PDZ FP-1 62
O=C(CN1C(=O)c2ccccc2C1=O)C(O)CN1C(=O)c2ccccc2C1=O (stereo unspecified)	none (no result: PvdQ inh, CAL PDZ FP-1, CAL PDZ FP-2, DYRK1A inh, CDK5 inh)
COC(=O)[C@@]12C[C@@H](CC(=O)NCc3cccc(C(F)(F)F)c3)C(=O)N(Cc3ccc4c(c3)OCO4)C1=CCC(C)(C)C2	none (no result: PvdQ inh, CAL PDZ FP-1, CAL PDZ FP-2, DYRK1A inh, CDK5 inh)
Cc1cc([N+](=O)[O-])nn1CC(=O)N/N=C/c1ccccc1F	CAL PDZ FP-1 44 (no result: DYRK1A inh)
C[C@H](NC(=O)c1ccccc1)C(=O)OCC(=O)Nc1ccc(Cl)cn1	none (no result: PvdQ inh, CAL PDZ FP-1, CAL PDZ FP-2, DYRK1A inh, CDK5 inh)
Cc1cc(C(=O)CSc2nnnn2C)c(C)n1CCc1ccc(F)cc1	CAL PDZ FP-1 39
c1ccc2nc(N3CCOCC3)c(N3CCCC3)nc2c1	CAL PDZ FP-1 71
O=C(CSc1nnc(CNC(=O)c2cccs2)o1)Nc1ccccc1	none
O=[N+]([O-])c1ccc(-c2cnc3ccccc3n2)cc1	none
CCOc1cccc(-c2c(C(=O)N/N=C/c3ccoc3)nnn2-c2nonc2N)c1	none (no result: DYRK1A inh, CDK5 inh)
NS(=O)(=O)c1ccc(CNC(=S)Nc2ccc(Cl)c(Cl)c2)cc1	none
CC(C)CC(N)c1csc(NC(=O)c2cc(C(C)(C)C)nn2Cc2ccccc2)n1 (stereo unspecified)	none (no result: PvdQ inh, CAL PDZ FP-1, CAL PDZ FP-2, DYRK1A inh, CDK5 inh)
COc1ccccc1NC(=O)CN1CCCCCC1	CAL PDZ FP-1 47
COc1ccc(-c2nn(CCC#N)cc2/C=N/O)cc1OC	CAL PDZ FP-1 58.2
O=C(CSc1nnc(CNC(=O)c2c(F)cccc2Cl)o1)NC1CCCC1	CAL PDZ FP-1 74
CC(C)c1ccc(NC(=O)C2Cc3c(-c4ccc(Cl)cc4)ccnc3O2)cc1 (stereo unspecified)	none (no result: PvdQ inh, CAL PDZ FP-1, CAL PDZ FP-2, DYRK1A inh, CDK5 inh)
CCOC(=O)n1c2ccccc2c(=O)n1CCO	none (no result: PvdQ inh, CAL PDZ FP-1, CAL PDZ FP-2, DYRK1A inh, CDK5 inh)
O=C(Nc1ccccc1N1CCOCC1)c1ccc(S(=O)(=O)NCc2ccco2)cc1	none
Cc1cccc2cc(-c3nc4ccc(C(=O)O)cc4[nH]3)c(=O)oc12	CAL PDZ FP-1 81 (no result: CAL PDZ FP-2)
Cc1ccc(N2CCN(CCCCN3C(=O)C4CCCN4C3=O)CC2)cc1 (stereo unspecified)	CAL PDZ FP-1 63 (no result: DYRK1A inh)
N#Cc1ccc(CSc2nc(N)cc(N)n2)cc1	CAL PDZ FP-1 72
COc1ccc(-c2c(C(=O)c3ccc(Br)cc3)[nH]c(N)c2C(=O)c2ccccc2)cc1OC	none (no result: PvdQ inh, CAL PDZ FP-1, CAL PDZ FP-2, DYRK1A inh, CDK5 inh)
Cc1ccc(-c2nc3c(c(=O)[nH]c(=O)n3Cc3ccccc3)n2Cc2ccccc2)o1	none
CCOC(=O)[C@]12CCC=C1N(Cc1ccc3c(c1)OCO3)C(=O)[C@H](CC(=O)N1CCC(c3ccccc3)CC1)C2	none (no result: PvdQ inh, CAL PDZ FP-1, CAL PDZ FP-2, DYRK1A inh, CDK5 inh)
C=CCn1cc(/C=N/Nc2nc3ccccc3[nH]2)c2ccccc21	TbMetRS inhib 5.6
O=C(Nc1ccccc1)c1ccc(S(=O)(=O)NCc2ccco2)cc1	CAL PDZ FP-1 39
c1ccc(COc2cccc(-c3cc4nc(NCCCn5ccnc5)ccn4n3)c2)cc1	none (no result: PvdQ inh, CAL PDZ FP-1, CAL PDZ FP-2, DYRK1A inh, CDK5 inh)
Cc1noc(C)c1COC(=O)CCc1nc2ccccc2c(=O)[nH]1	CAL PDZ FP-1 45 (no result: CAL PDZ FP-2, DYRK1A inh)
COc1ccc(-c2csc(N(Cc3ccco3)C(=O)c3cccs3)n2)cc1	CAL PDZ FP-2 191
S=C(NCCSCc1c(Cl)cccc1Cl)Nc1ccccc1	none
COc1ccc(N2C(=O)CC(SCc3ccc(Cl)cc3)C2=O)cc1 (stereo unspecified)	none (no result: DYRK1A inh)
COc1ccccc1NC(=O)Nc1ccnn1Cc1cccs1	CAL PDZ FP-1 57
Cc1ccccc1NC(=O)c1nc(S(C)(=O)=O)ncc1Cl	CAL PDZ FP-1 86
O=C1CSC(=S)N1Nc1ccccc1	CAL PDZ FP-1 53
COc1ccc(CNCc2c(O)c(Cl)cc3c(C)c(C)c(=O)oc23)c(OC)c1	CAL PDZ FP-1 32
CC1(C(=O)NS(=O)(=O)C2CC2)CCCN(C(=O)c2c(F)cccc2F)C1 (stereo unspecified)	none (no result: PvdQ inh, CAL PDZ FP-1, CAL PDZ FP-2, DYRK1A inh, CDK5 inh)
Cc1ccc(C(=O)NN=C2CCCC2)cc1C	none
O=C(CSc1nnc(-c2c[nH]c3ccccc23)o1)NCC1CCCO1 (stereo unspecified)	CAL PDZ FP-1 44
CC(=O)N1CCC(C(=O)N2c3ccccc3N=C(c3ccc(C(F)(F)F)cc3)C2C(=O)NC2CCCC2)CC1 (stereo unspecified)	none (no result: PvdQ inh, CAL PDZ FP-1, CAL PDZ FP-2, DYRK1A inh, CDK5 inh)
COc1cc(C(=O)NCC(=O)OCC(=O)c2ccc[nH]2)cc(OC)c1OC	CAL PDZ FP-1 61
COC(=O)c1ccc(Cn2nc(C)cc2C)cc1	CAL PDZ FP-1 112 (no result: CAL PDZ FP-2)
Cc1ccc2cccc(OCc3cccc([N+](=O)[O-])c3)c2n1	CAL PDZ FP-1 61 (no result: CAL PDZ FP-2)
Cc1ccc(S(=O)(=O)CCc2nnc(NC(=O)CCl)s2)cc1C	CAL PDZ FP-1 46
CC1(C(=O)NCc2cccc3ccccc23)CCN1Cc1cccc2c1OCO2 (stereo unspecified)	none (no result: PvdQ inh, CAL PDZ FP-1, CAL PDZ FP-2, DYRK1A inh, CDK5 inh)
Clc1cccc(-c2nc3c4ccccc4ccn3c2CC2CCCCC2)c1	none (no result: PvdQ inh, CAL PDZ FP-1, CAL PDZ FP-2, DYRK1A inh, CDK5 inh)
Nc1c(Cl)cc(N=Nc2ccccc2)cc1Cl	CAL PDZ FP-1 active (no result: DYRK1A inh)
Cc1cc([N+](=O)[O-])nn1CC(=O)Nc1cc(F)ccc1F	CAL PDZ FP-1 69 (no result: DYRK1A inh)
CC(=O)OC[C@@H]1CN(Cc2ccccc2)C[C@H](n2cnc3c(N4CCN(c5ccccc5)CC4)ncnc32)O1	none (no result: PvdQ inh, CAL PDZ FP-1, CAL PDZ FP-2, DYRK1A inh, CDK5 inh)
O=C(Nc1ccc(N2CCOCC2)c(S(=O)(=O)Nc2cc(Cl)ccc2Cl)c1)c1cccnc1	none
CCCOc1ccc(N2C(=O)CC(SCCc3nc4ccccc4[nH]3)C2=O)cc1 (stereo unspecified)	none
COc1ccccc1N(C)S(=O)(=O)c1ccc(C(=O)Nc2cc(OC)c(OC)c(OC)c2)cc1	none
COc1ccc(C(=O)NCC(=O)OCC(=O)Nc2sccc2C#N)cc1OC	CAL PDZ FP-1 61
Cc1cc(C(=O)COc2ccccc2Cl)c(C)n1-c1ccc2c(c1)OCO2	CAL PDZ FP-1 45
Cc1ccccc1N1CCN(C(=O)C2CCC(=O)N(C3CCCC3)C2)CC1 (stereo unspecified)	CAL PDZ FP-1 79
Cc1c(N/C(=N/S(=O)(=O)c2ccc(F)cc2)c2ccccc2)c(=O)n(-c2ccccc2)n1C	none
